Assay results taken from ChEMBL document CHEMBL1157789, “Design, synthesis and SAR of phenylamino-substituted 5,11-dihydro-dibenzo[a,d]cyclohepten-10-ones and 11H-dibenzo[b,f]oxepin-10-ones as p38 MAP kinase inhibitors” (Bioorg Med Chem Lett, 2010).
Activity calls are given as the source filed them. No cut-off for these calls is given here.

Legend:
[1] = Inhibition of p38 assessed as rate of ATF-2 phosphorylation by immunosorbent non-radioactive enzyme assay
Procedure, shortened: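 p38α MAP kinase ELISA-type (immunosorbent, non-radioactive) assay. Enzyme was incubated with ATP at 100 µM, ATF-2 as substrate, and test compound at 10^-5 to 10^-8 M. Activity was read as the rate of ATF-2 phosphorylation. SB203580 served as the reference inhibitor.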

[2] = biological target: RAC-alpha serine/threonine-protein kinase (Homo sapiens) (UniProt P31749); test: Inhibition of AKT1 at 10 uM
[3] = biological target: T1, NUAK family SNF1-like kinase 1 (Homo sapiens) (UniProt O60285); test: Inhibition of ARK5 at 10 uM
T1 sequence (whole entry): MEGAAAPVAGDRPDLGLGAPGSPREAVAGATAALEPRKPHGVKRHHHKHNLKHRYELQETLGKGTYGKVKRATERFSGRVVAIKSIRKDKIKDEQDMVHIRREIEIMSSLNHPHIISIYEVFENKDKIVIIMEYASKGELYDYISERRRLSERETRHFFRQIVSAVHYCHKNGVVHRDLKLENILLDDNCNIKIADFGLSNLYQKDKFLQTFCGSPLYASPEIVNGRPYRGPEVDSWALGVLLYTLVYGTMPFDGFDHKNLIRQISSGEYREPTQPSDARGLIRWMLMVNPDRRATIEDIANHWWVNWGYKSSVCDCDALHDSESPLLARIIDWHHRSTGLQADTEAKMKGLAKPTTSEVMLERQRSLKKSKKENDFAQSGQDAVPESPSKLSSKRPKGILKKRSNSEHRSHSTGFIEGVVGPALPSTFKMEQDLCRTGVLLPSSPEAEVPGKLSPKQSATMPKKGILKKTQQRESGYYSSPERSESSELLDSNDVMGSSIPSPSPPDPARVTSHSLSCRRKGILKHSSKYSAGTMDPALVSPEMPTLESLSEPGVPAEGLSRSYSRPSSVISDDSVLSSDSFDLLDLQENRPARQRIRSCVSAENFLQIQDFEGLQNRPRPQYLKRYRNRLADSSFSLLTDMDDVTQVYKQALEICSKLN

[4] = biological target: Aurora kinase B (Homo sapiens) (UniProt Q96GD4); test: Inhibition of Aurora B at 10 uM
[5] = biological target: Tyrosine-protein kinase receptor UFO (Homo sapiens) (UniProt P30530); test: Inhibition of AXL at 10 uM
[6] = test system: Serine/threonine-protein kinase B-raf (Homo sapiens), P15056 [V600E]; test: Inhibition of B-Raf V600E mutant at 10 uM
[7] = biological target: Casein kinase II subunit alpha (Homo sapiens) (UniProt P68400); test: Inhibition of CK2alpha1 at 10 uM
[8] = biological target: Focal adhesion kinase 1 (Homo sapiens) (UniProt Q05397); test: Inhibition of FAK at 10 uM
[9] = biological target: Insulin-like growth factor 1 receptor (Homo sapiens) (UniProt P08069); test: Inhibition of IGF1R at 10 uM
[10] = biological target: Insulin receptor (Homo sapiens) (UniProt P06213); test: Inhibition of INSR at 10 uM
[11] = biological target: Hepatocyte growth factor receptor (Homo sapiens) (UniProt P08581); test: Inhibition of MET at 10 uM
[12] = biological target: Serine/threonine-protein kinase PLK1 (Homo sapiens) (UniProt P53350); test: Inhibition of PLK1 at 10 uM
[13] = biological target: Serine/threonine-protein kinase N1 (Homo sapiens) (UniProt Q16512); test: Inhibition of PRK1 at 10 uM
[14] = biological target: T2, Serine/threonine-protein kinase PLK4 (Homo sapiens) (UniProt O00444); test: Inhibition of SAK at 10 uM
T2 sequence (whole entry): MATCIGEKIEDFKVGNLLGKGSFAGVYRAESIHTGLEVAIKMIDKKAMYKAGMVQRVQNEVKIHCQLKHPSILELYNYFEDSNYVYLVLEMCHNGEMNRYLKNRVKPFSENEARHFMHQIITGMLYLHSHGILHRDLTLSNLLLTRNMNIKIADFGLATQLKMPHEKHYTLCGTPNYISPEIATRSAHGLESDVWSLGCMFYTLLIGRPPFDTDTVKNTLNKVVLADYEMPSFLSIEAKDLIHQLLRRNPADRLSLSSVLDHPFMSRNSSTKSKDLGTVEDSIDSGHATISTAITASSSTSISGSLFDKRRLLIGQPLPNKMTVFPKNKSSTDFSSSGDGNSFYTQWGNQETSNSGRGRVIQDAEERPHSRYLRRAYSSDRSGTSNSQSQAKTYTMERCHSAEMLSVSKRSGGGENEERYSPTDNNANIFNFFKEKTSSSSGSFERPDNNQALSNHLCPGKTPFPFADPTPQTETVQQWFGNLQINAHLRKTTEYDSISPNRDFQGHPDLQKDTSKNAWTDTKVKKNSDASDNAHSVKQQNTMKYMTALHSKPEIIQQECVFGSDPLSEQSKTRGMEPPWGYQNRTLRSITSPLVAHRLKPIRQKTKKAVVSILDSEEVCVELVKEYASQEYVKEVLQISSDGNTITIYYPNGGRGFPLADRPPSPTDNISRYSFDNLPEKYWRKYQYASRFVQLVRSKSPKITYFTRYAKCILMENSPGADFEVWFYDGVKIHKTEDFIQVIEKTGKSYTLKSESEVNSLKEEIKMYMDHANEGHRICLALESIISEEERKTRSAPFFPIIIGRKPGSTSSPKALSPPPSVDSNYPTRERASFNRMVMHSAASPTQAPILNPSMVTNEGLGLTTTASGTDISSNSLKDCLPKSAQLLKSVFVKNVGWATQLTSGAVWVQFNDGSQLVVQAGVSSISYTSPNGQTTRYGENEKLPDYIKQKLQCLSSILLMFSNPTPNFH

[15] = biological target: Proto-oncogene tyrosine-protein kinase Src (Homo sapiens) (UniProt P12931); test: Inhibition of SRC at 10 uM
[16] = biological target: BDNF/NT-3 growth factors receptor (Homo sapiens) (UniProt Q16620); test: Inhibition of TRKB at 10 uM
[17] = biological target: Vascular endothelial growth factor receptor 2 (Homo sapiens) (UniProt P35968); test: Inhibition of VGFR2 at 10 uM

Tyrosine-protein kinase receptor UFO (Homo sapiens), sequence (P30530 whole entry): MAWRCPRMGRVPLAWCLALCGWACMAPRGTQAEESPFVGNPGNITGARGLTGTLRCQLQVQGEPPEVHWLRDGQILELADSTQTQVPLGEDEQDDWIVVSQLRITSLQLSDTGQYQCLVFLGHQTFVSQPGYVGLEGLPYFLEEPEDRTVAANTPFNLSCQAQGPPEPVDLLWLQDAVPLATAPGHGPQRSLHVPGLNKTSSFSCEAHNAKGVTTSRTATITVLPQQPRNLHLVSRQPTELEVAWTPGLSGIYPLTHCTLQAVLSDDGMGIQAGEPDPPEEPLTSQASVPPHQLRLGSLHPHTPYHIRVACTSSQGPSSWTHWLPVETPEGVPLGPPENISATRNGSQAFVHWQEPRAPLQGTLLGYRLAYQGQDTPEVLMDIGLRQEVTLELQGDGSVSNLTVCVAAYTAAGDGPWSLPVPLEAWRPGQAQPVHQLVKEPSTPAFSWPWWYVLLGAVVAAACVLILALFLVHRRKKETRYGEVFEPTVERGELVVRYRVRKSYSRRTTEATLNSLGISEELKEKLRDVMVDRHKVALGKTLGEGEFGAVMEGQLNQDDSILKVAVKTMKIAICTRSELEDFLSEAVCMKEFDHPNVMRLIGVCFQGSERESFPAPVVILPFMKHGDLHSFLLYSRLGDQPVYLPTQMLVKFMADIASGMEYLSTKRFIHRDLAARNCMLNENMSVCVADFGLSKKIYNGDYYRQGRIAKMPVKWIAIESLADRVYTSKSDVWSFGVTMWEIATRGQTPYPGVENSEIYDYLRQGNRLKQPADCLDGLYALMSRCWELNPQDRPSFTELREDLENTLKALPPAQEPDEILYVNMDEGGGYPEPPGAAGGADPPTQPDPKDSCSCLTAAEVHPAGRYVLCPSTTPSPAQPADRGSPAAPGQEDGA
Serine/threonine-protein kinase N1 (Homo sapiens), sequence (Q16512 2-942 limits assumed): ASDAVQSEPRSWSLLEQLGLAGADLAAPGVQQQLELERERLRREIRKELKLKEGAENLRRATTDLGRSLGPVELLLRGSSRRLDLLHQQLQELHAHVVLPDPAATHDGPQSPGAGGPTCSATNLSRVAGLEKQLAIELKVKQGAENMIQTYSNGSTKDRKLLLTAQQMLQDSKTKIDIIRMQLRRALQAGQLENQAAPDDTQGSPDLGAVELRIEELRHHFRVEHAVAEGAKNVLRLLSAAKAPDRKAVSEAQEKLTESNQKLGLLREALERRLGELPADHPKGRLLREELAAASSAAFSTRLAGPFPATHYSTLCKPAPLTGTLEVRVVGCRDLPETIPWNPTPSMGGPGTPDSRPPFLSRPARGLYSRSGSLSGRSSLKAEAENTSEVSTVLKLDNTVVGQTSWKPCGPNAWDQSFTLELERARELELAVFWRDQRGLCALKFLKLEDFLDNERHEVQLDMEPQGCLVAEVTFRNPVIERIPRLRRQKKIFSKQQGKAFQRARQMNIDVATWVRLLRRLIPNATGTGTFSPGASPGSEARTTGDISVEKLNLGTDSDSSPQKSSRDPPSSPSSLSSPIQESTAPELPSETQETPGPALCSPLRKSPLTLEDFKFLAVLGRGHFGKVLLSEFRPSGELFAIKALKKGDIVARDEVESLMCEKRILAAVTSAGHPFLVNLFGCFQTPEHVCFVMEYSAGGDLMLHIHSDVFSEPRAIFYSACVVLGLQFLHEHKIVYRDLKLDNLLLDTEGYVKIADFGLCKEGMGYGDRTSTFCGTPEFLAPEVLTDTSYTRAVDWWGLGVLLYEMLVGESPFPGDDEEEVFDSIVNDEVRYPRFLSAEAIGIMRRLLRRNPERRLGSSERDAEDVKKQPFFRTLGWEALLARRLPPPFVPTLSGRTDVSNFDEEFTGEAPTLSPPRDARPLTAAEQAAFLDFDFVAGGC
Insulin-like growth factor 1 receptor (Homo sapiens), sequence (P08069 31-736 limits assumed): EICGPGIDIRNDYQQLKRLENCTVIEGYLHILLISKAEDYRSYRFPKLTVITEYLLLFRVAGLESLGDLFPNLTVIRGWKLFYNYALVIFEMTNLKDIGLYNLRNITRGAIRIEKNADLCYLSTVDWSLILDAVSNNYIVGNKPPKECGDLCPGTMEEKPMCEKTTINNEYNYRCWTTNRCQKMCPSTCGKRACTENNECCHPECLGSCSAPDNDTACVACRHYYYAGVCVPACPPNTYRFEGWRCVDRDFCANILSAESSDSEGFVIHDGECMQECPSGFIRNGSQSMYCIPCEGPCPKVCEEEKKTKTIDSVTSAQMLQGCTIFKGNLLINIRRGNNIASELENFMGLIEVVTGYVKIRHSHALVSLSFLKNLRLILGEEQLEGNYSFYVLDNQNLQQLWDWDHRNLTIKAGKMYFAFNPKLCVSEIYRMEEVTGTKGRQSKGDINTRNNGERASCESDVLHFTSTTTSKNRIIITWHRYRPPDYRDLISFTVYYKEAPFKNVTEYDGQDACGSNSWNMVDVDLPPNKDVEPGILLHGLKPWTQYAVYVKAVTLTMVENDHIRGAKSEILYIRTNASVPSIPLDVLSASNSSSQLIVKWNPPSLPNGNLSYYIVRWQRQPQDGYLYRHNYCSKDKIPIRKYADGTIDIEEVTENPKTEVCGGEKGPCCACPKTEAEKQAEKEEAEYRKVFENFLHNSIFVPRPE
Insulin-like growth factor 1 receptor (Homo sapiens), sequence (P08069 741-1367 limits assumed): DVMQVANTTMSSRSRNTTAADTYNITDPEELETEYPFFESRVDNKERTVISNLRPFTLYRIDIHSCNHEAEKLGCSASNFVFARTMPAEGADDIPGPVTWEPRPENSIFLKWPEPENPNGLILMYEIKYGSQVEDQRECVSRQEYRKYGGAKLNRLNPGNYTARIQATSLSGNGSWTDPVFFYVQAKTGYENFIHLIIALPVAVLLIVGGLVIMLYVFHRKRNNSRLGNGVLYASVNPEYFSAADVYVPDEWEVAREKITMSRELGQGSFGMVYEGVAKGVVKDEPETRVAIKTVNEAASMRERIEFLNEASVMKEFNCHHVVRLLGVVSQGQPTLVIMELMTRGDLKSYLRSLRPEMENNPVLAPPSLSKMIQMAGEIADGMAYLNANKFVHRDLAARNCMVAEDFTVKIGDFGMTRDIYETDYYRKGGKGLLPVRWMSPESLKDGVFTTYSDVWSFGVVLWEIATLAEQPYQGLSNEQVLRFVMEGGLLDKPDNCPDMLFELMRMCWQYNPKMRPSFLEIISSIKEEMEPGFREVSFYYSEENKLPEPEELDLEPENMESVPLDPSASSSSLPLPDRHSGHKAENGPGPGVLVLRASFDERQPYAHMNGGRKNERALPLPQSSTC
RAC-alpha serine/threonine-protein kinase (Homo sapiens), sequence (P31749 whole entry): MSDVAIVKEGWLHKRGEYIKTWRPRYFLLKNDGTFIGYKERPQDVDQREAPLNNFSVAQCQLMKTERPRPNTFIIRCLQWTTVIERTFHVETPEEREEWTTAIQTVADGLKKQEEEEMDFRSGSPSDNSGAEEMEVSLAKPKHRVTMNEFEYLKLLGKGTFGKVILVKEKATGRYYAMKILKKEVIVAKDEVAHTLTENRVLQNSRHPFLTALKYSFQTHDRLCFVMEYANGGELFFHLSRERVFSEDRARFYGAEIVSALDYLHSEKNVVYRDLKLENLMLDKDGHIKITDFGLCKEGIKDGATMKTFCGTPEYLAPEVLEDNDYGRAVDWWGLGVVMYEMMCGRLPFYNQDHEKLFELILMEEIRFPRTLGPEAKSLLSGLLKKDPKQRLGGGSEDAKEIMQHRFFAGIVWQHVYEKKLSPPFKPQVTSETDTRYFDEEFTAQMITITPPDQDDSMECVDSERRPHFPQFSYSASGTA
Serine/threonine-protein kinase B-raf (Homo sapiens), P15056 [V600E], sequence (P15056 whole entry V600E): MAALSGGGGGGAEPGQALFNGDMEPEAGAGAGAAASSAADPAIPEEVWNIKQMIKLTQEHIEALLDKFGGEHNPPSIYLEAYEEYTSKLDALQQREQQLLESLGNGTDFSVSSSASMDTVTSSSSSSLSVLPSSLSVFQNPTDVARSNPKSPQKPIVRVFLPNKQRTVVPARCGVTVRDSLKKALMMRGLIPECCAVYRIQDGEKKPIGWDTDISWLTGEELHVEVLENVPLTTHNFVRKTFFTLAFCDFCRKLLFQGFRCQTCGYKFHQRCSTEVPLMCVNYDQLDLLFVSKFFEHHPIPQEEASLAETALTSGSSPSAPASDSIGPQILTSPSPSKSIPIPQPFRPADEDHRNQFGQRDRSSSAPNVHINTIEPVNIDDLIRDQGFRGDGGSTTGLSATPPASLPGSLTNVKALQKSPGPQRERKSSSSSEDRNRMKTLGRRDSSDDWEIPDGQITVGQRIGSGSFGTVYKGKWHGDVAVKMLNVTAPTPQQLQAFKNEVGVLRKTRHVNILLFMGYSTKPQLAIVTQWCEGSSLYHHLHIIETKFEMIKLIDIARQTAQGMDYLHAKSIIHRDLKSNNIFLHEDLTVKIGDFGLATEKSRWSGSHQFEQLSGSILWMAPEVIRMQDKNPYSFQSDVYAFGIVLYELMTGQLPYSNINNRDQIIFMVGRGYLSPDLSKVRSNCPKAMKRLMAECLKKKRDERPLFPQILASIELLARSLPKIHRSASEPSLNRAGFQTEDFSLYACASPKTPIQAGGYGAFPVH
Serine/threonine-protein kinase PLK1 (Homo sapiens), sequence (P53350 whole entry): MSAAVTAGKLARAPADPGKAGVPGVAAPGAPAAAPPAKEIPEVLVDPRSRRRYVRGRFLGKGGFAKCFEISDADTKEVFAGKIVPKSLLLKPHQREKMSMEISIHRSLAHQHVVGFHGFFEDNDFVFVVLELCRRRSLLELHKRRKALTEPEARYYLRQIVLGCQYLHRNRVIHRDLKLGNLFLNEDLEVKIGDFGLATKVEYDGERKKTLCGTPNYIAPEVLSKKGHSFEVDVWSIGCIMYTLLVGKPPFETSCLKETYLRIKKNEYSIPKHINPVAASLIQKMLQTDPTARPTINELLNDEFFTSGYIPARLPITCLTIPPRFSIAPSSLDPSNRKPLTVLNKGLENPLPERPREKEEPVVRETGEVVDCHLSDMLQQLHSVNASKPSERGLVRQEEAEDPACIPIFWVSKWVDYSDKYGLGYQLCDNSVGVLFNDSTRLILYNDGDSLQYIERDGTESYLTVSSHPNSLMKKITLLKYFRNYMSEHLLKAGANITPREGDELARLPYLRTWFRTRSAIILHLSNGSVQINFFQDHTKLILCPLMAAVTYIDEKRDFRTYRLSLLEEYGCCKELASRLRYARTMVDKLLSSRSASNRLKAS

SMILES	IC50 [1] [nM]	inhibition [2]	inhibition [3]	inhibition [4]	inhibition [5]	inhibition [6]	inhibition [7]	inhibition [8]	inhibition [9]	inhibition [10]	inhibition [11]	inhibition [12]	inhibition [13]	inhibition [14]	inhibition [15]	inhibition [16]	inhibition [17]
Nc1ccccc1Nc1ccc2c(c1)CC(=O)c1ccccc1C2	2100	inactive	inactive	inactive	inactive	inactive	inactive	inactive	inactive	inactive	inactive	inactive	inactive	inactive	inactive	inactive	inactive
Nc1ccccc1Nc1ccc2c(c1)Cc1ccccc1C(=O)C2	1930	inactive	inactive	inactive	inactive	inactive	inactive	inactive	inactive	inactive	inactive	inactive	inactive	inactive	inactive	inactive	inactive
Nc1cc(F)ccc1Nc1ccc2c(c1)Cc1ccccc1C(=O)C2	3820	inactive	inactive	inactive	inactive	inactive	inactive	inactive	inactive	inactive	inactive	inactive	inactive	inactive	inactive	inactive	inactive
O=C1Cc2ccccc2Cc2cc(Nc3ccccc3)ccc21	1750	inactive	inactive	inactive	inactive	inactive	inactive	inactive	inactive	inactive	inactive	inactive	inactive	inactive	inactive	inactive	inactive
Nc1cc(F)ccc1Nc1ccc2c(c1)Oc1ccccc1NC2=O	2920	inactive	inactive	inactive	inactive	inactive	inactive	inactive	inactive	inactive	inactive	inactive	inactive	inactive	inactive	inactive	inactive
O=C1Cc2ccccc2Cc2cc(Nc3ccc(F)cc3F)ccc21	1510	inactive	inactive	inactive	inactive	inactive	inactive	inactive	inactive	inactive	inactive	inactive	inactive	inactive	inactive	inactive	inactive
O=C1Cc2ccc(Nc3ccccc3)cc2Cc2ccccc21	3210	inactive	inactive	inactive	inactive	inactive	inactive	inactive	inactive	inactive	inactive	inactive	inactive	inactive	inactive	inactive	inactive
O=C1Cc2ccccc2Oc2cc(Nc3ccccc3)ccc21	2920	–	–	–	–	–	–	–	–	–	–	–	–	–	–	–	–
Nc1cc(F)ccc1Nc1ccc2c(c1)Cc1ccccc1CC2=O	1720	inactive	inactive	inactive	inactive	inactive	inactive	inactive	inactive	inactive	inactive	inactive	inactive	inactive	inactive	inactive	inactive
Nc1ccccc1Nc1ccc2c(c1)Cc1ccccc1CC2=O	990	inactive	inactive	inactive	inactive	inactive	inactive	inactive	inactive	inactive	inactive	inactive	inactive	inactive	inactive	inactive	inactive
Nc1cc(F)ccc1Nc1ccc2c(c1)Oc1ccccc1CC2=O	1630	–	–	–	–	–	–	–	–	–	–	–	–	–	–	–	–
Nc1ccccc1Nc1ccc2c(c1)CCc1ccccc1C2=O	50	–	–	–	–	–	–	–	–	–	–	–	–	–	–	–	–
Nc1ccccc1Nc1ccc2c(c1)Oc1ccccc1CC2=O	1200	–	–	–	–	–	–	–	–	–	–	–	–	–	–	–	–
